SUMO HTRF inh: inhibitors of in vitro SUMOylation cascade, primary screen, biochemical, HTRF, uHTS; inhibition, % at 35 µM; 290,000 tested, 0.36% active; AID 2006, 2009; HTRF SUMOylation assay, SAE1/SAE2 + UBC9; in the data active = inhibition above about 50%, passing the limit was not always enough; inconclusive = no clear call, values can overlap the other calls
Target sequence (P63279 whole entry, looked up): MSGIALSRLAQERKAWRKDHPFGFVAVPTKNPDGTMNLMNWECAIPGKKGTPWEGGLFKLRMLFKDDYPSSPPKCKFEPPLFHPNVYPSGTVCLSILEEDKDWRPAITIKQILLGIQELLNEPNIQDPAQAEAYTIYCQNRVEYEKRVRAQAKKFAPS
GSTO1 inh: inhibitors of recombinant GSTO1, primary screen, counter-screen for RBBP9 inhibitor project, biochemical, fluorescence polarization; activity-based probe fluorescence polarization; Glutathione S-transferase omega-1 (Homo sapiens), P78417; 300,000 tested, 1.1% active; inhibition, % at 5.96 µM;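 active = inhibition above the campaign mean inhibition plus 3 SD, cut at about 35% in these data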;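 also: 0% = GSTO1-1 with DMSO and 100% = wells lacking GSTO1-1 enzyme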
Target sequence (P78417 whole entry, looked up): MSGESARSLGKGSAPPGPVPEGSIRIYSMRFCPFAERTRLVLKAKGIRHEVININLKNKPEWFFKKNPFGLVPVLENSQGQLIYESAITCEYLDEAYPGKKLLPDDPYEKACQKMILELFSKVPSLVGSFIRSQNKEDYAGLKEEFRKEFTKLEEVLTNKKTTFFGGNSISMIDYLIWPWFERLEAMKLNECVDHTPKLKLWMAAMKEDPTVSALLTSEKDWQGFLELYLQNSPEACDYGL
Apaf1 inhib: inhibitors of human Apaf-1 apoptosome, primary screen, biochemical, DEVD-Rh110 fluorescence, uHTS | inhibition, % at 20 µM | Apoptotic protease-activating factor 1 (Homo sapiens), O14727 | AID 489030, 2010 | reconstituted apoptosome caspase-3 activity | 330,000 tested, 0.71% active; active = inhibition of at least 40% at 20 µM;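 also: plate controls were DMSO wells for no effect and DEVD-CHO caspase inhibitor wells for full effect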
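Assay system – apoptosome proteins · Medium – Hepes buffer, pH 7.5 · Also added – cytochrome c with DEVD-Rh110 · Timing – 30 min compound preincubation, 50 min activation, room temperature · Detection – Rh110 fluorescence, excitation 480 nm, emission 540 nm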
Redox H2O2 prof: compounds producing H2O2 with reducing agent – biochemical, NIH compound library profiling, artefact control for MLSCN library redox annotation, primary screen | DTT-dependent redox cycling H2O2, phenol red/HRP absorbance; 100% = 100 µM peroxide control, 0% = buffer | activation, % at 10 µM | 200,000 tested, 0.03% active | AID 878, 2007;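 active = activation of at least 50% relative to the plate's high and low controls in the primary single-dose screen; inactive = activation below 50%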;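 also: compound incubated with DTT at 0.8 mM final as the reducing agent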
HKDC1 inhibitor: HKDC1 hexokinase inhibitors, primary screen, biochemical, fluorescence, uHTS; Q2TB90; AID 493160, 2011; inhibition, % at 20 µM; recombinant HKDC1, G6PDH/diaphorase resazurin coupled fluorescence; 340,000 tested, 0.16% active;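 active = inhibition above about 35% when tested at 20 µM, limit read from the data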;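 also: plate controls were DMSO wells with enzyme for no effect and DMSO wells lacking enzyme for full effect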
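Incubation: 90 min at room temperature in dark / Material: recombinant HKDC1 (HK5) hexokinase enzyme, produced in-house / Quantity: enzyme 5 µg/mL final / Compound: one dose of 20 µM, 1% DMSO / Reagent: glucose and ATP substrates / Buffer or medium: Tris pH 8.0 buffer with MgCl2, Tween-20, BSA, BME / Technique: resorufin fluorescence at 613 nm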
HKDC1 act conf: HKDC1 hexokinase activators, confirmation, biochemical, single concentration; shares compounds with HKDC1 inhibitor; recombinant HKDC1, G6PDH/diaphorase resazurin fluorescence; stronger effect = lower value; inhibition, % at 20 µM; 740 tested, 14% active;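 active = inhibition at or below a set negative limit, negative inhibition meaning the enzyme was activated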
Numbers without * were called inactive; ? = inconclusive; . = not tested or not shown. Most compounds without a hit are left out; they make up all but 1.4% or so of the library.

SMILES | SUMO HTRF inh | GSTO1 inh | Apaf1 inhib | Redox H2O2 prof | HKDC1 inhibitor | HKDC1 act conf
Cn1c(=O)c2c(nc(OCc3ccccc3)n2C)n(C)c1=O | -5 | 15 | 2 | 1 | -2 | .
COc1cc(C2c3c([nH]c(=O)[nH]c3=O)Nc3ccc4ccccc4c32)cc(OC)c1OC (configuration not stated) | 77* | 14 | 35 | 0 | 37* | 44
COc1ccc(OC)c(NC(=O)CSc2ccc(-c3ccco3)nn2)c1 | 34 | 8 | 5 | . | 43* | 38
COc1ccc(C(CNC(=O)c2cc3c(s2)CCC(C)C3)N2CCOCC2)cc1 (configuration not stated) | . | . | 18 | . | -1 | .
CN1CCN(C2=C(Cl)C(=O)c3ccccc3C2=O)CC1 | . | . | . | . | 44* | 33
CC1(C)Cc2c(c(N3CCOCC3)nc3sc4c(NCC5CCCO5)nnnc4c23)CS1 (configuration not stated) | 2 | 7 | 20 | . | 45* | 12
Cc1cc(C)c2c(CN3CCN(Cc4ccccc4)CC3)cc(=O)oc2c1 | 5 | . | 17 | . | 2 | .
O=C(Cn1c(=O)cnc2ccccc21)N1CCN(S(=O)(=O)c2ccccc2Br)CC1 | . | 2 | 6 | . | -1 | .
O=S(=O)(c1cccc(COc2ccc(Cl)cc2Cl)c1)N1CCOCC1 | -12 | -2 | 22 | . | 39* | -37
CC(=O)Nc1ccc(S(=O)(=O)NCCC(=O)OC(C)C(=O)c2ccc(C)cc2)cc1 (configuration not stated) | 1 | 7 | 2 | . | 35* | -16
CCOc1ccc(S(=O)(=O)Nc2cc(SCC(=O)O)c(O)c3ccccc23)cc1 | 75* | . | . | . | 60* | 31
O=C(O)C1OC(Oc2c(-c3ccc(O)c(O)c3)oc3cc(O)cc(O)c3c2=O)C(O)C(O)C1O (configuration not stated) | 17 | 34 | 4 | 0 | 3 | .
CCOC(=O)c1c(C)[nH]c(C)c1C(=O)COC(=O)c1cccc(S(=O)(=O)N(CC)CC)c1 | -24 | -3 | 23 | 4 | -4 | .
COc1ccc(Cn2c(C)nc3c(c2=O)c2nc4ccccc4nc2n3Cc2ccco2)cc1 | . | . | . | . | 33 | -10
CN1CCN(c2ccccc2NC(=O)c2ccc(-c3ccc(Br)cc3)o2)CC1 | -10 | 4 | 16 | . | 3 | .
CS(=O)(=O)c1ccc(Cl)c(NC(=O)CN2CCCC2c2ccc3c(c2)OCCCO3)c1 (configuration not stated) | . | . | 4 | . | -4 | .
CCOc1ccc2c(ccc(/C=C/c3cc(C)c4cccnc4c3O)[n+]2C)c1 | . | . | . | . | 46* | 8
COC(=O)CCN(c1ccccc1)S(=O)(=O)c1cc(-c2cc(C)no2)ccc1C | 2 | -1 | 22 | . | -4 | .
N#Cc1cccc(N=c2ssnc2Cl)c1 | 16 | . | 6 | -2 | -13 | .
NC(N)=N/N=C/c1ccccc1 | 7 | 3 | -8 | 0 | 11 | .
CCN1CCCC1CNC(=O)c1cc2c(-c3cccc(OC)c3)nn(C)c2s1 (configuration not stated) | 35 | -6 | 1 | -1 | 8 | .
COc1cc(/C=C2\SC(c3ccccc3)=NC2=O)cc(Cl)c1O | -8 | . | . | -3 | 49* | 24
COc1ccc(S(=O)(=O)N2CCN(C(=O)c3cc4c(s3)CCC4)CC2)cc1 | . | . | 22 | . | 34 | -23
Cc1cc(N=Cc2c(O)n(-c3ccc(C)c(C)c3)c(=O)c3ccccc23)no1 | 5 | . | . | 0 | . | .
COc1cc(/C=C2\SC(=S)N(c3cccnc3)C2=O)ccc1O | 15 | -8 | -29 | . | 38* | 1
SMILES | SUMO HTRF inh | GSTO1 inh | Apaf1 inhib | Redox H2O2 prof | HKDC1 inhibitor | HKDC1 act conf
O=Nc1c(O)ccc2cc(S(=O)(=O)O)ccc12 | . | . | . | . | 34 | 15
CCOc1ccc(C(=O)C(C)OC(=O)Cn2c(C)csc2=O)cc1 (configuration not stated) | . | 17 | -3 | . | -2 | .
Fc1ccccc1N=C1NN=C(c2ccccc2)CS1 | -3 | -13 | 18 | -1 | -82 | -53*
CCCCCCc1cc2cc(C(=O)Nc3ccccc3OC)c(=O)oc2cc1O | 11 | 0 | 6 | 0 | -10 | .
CC1=NOC2(C1)N(C)c1ccccc1C2(C)C (configuration not stated) | 9 | 5 | -18 | 0 | -1 | .
Cn1c(SSc2ccc(-c3cccnc3)n2C)ccc1-c1cccnc1 | . | . | . | . | -341 | -248*
CCc1ccc2nc(N(CCCN(C)C)C(=O)c3ccc(S(=O)(=O)N4CCc5ccccc5C4)cc3)sc2c1 | -2 | -1 | 19 | . | -3 | .
O=C(OCc1cnc(Cl)s1)c1ccccc1Cl | 7 | -3 | -17 | -9 | -2 | .
Cc1ccc(/C=C2\S/C(=N/S(=O)(=O)c3cccs3)NC2=O)cc1 | 25 | -45 | -3 | . | 9 | .
CC1COCC(C)N1C1=C(Cl)C(=O)c2ccccc2C1=O (configuration not stated) | . | . | . | . | 38* | 43
O=C(CSc1nnc(-c2ccco2)o1)c1ccccc1Cl | 14 | 8 | 2 | 0 | 4 | .
CCN=C1NN=C(c2ccc(C)cc2)CS1 | -12 | 4 | -9 | 0 | -64 | -52*
Cc1ccnc2c1ccc1cccnc12 | . | . | 5 | . | -3 | .
Cc1c(N=C2C=CC(=O)c3ccccc32)c(=O)n(-c2ccccc2)n1C | 56 | . | . | 0 | 42* | 35
O=C(COc1ccccc1/C=C\c1[nH]c(=O)[nH]c(=O)c1[N+](=O)[O-])Nc1ccccc1 | 0 | -35 | . | -1 | 40* | 9
Cc1ccccc1-n1nc(-c2cccnc2)cc1C(=O)NN | -4 | -1 | 0 | -1 | -5 | .
CCc1ccc(CNC(=O)CCn2ccc3cc(S(=O)(=O)N4CCCC4)ccc32)cc1 | -5 | -10 | 11 | . | -2 | .
CC1=NN(c2ccccc2)C(=O)/C1=C\C=C1\N(C)c2ccccc2C1(C)C | 1 | 3 | 34 | 5 | -13 | .
COc1ccc(CCNS(=O)(=O)c2ccc(-c3ccc(=O)[nH]n3)o2)cc1OC | -2 | -9 | -2 | . | 0 | .
COC(=O)c1ccc(C)c(-n2c(=O)n(Cc3ccccc3)c(=O)c3[nH]cnc32)c1 | 13 | -4 | -4 | . | -8 | .
CC1=NOC(=O)/C1=C\c1ccc(-c2ccc(Br)cc2)o1 | 31 | . | . | 0 | 42* | 12
O=C(CSc1nnc(CCCN2C(=O)c3cccc4cccc(c34)C2=O)n1-c1ccccc1)N1CCCCC1 | 16 | 0 | 11 | 0 | 37* | 48
COc1cccc(N2CC(C(=O)Nc3nnc(SCCN4CCOCC4)s3)CC2=O)c1 (configuration not stated) | 13 | 0 | 9 | . | 1 | .

Compound activity as filed in PubChem BioAssay.
